Bioassay records as filed in PubChem BioAssay.
PP5 inh: blocks human protein phosphatase 5 activity; purified PP5c, OMFP substrate fluorescence; inhibition, % at 6.7 µM; 320,000 tested, 0.18% active; AID 1987;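 active = inhibition above the campaign's mean inhibition across all tested compounds plus 3 SD, cut at about 9.5% in these data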;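 also: 0% = DMSO only and 100% = 100 µM cantharidin control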
core dimer inh: HCV core protein dimerization inhibition | TR-FRET GST/Flag-core106 dimerization, 1536-well | inhibition, % at 5 µM | 300,000 tested, 0.33% active;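 active = inhibition above the mean of all tested compounds plus 3 SD, set per screening campaign, cut at about 45% in these data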
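Test system: GST/Flag-tagged HCV core106 proteins; Medium: KF-containing HEPES buffer, pH 7.45, DTT, CHAPS, BSA; Times: compound-protein-antibody incubation 4 h at 22.5 °C; Detection: TR-FRET 671 and 617 nm emission; Benchmarks: wells lacking GST-core106 and wells with excess unlabelled core106.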
PP1 counter: blocks human PP1-alpha phosphatase, a PP5 counter-screen; 320,000 tested, 0.9% active; inhibition, % at 6.7 µM; purified PP1alpha, OMFP fluorescence;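 active = inhibition above the mean inhibition of all tested compounds plus 3 SD, computed separately for each screening campaign, cut at about 15% in these data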
Target sequence (P62136 whole entry, looked up): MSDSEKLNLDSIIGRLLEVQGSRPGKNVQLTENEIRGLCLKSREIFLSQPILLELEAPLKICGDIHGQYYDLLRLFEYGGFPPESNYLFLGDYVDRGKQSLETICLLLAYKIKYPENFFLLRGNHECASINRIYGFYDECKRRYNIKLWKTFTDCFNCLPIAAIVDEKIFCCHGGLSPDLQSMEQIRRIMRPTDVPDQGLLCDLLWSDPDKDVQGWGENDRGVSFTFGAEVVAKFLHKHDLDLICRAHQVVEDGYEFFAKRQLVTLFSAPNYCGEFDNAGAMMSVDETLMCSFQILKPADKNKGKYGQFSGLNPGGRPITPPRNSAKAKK
Myeloid diff MLP: promotes myeloid progenitor differentiation | calls only at 10 µM | AID 624256 | 360,000 tested, 1% active | ER-HoxA9 myeloid progenitors, lysozyme-GFP differentiation, flow cytometry;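 active = normalized GFP-positive differentiation at or above the plate's own cutoff, the solvent-only control mean plus 3 SD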;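 also: cells exposed to compound for four days before flow analysis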
NadD inh: inhibitors of Staphylococcus aureus NadD | 360,000 tested, 0.78% active | inhibition, % at 20 µM | purified NadD enzyme, colorimetric absorbance read-out; in the data active = inhibition above about 26%
CTSL1 counter: counter-screen for PFM18AAP inhibitors: inhibitors of F. hepatica cathepsin L1; recombinant F. hepatica cathepsin L1, Z-Leu-Arg-MCA fluorescence; inhibition, % at 5.96 µM; 300,000 tested, 0.49% active; AID 1906;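 active = inhibition above the mean of all tested compounds plus 3 SD, set per screening campaign, cut at about 17% in these data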;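 also: 0% = plate median of test compound wells and 100% = 1 µM Z-Phe-Ala-diazomethylketone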
PP5 conf: confirmation of human PP5 phosphatase inhibitors; shares compounds with PP5 inh; Purified PP5, fluorogenic phosphatase substrate, fluorescence; inhibition, % at 6.7 µM; 460 tested, 22% active; in the data active = inhibition above about 9.5%
PP1 counter 3x: inhibits human PP1 phosphatase in PP5 counter-screen; shares compounds with PP5 inh; PP1 enzyme, fluorescent phosphatase substrate; inhibition, % at 6.7 µM; 460 tested, 4% active; AID 2355; in the data active = inhibition above about 16%
Starred values were filed as active, the others as inactive; i = inactive; x = not tested or not shown. In the library only some 3.1% were active in any assay of this set; here they are far more common.

SMILES	PP5 inh	core dimer inh	PP1 counter	Myeloid diff MLP	NadD inh	CTSL1 counter	PP5 conf	PP1 counter 3x
CCC(=O)N1CCCc2cc(S(=O)(=O)N3CCN(c4ncccn4)CC3)ccc21	1	-4	-2	i	0	0	x	x
CCCOc1cc2c(C#N)c(N3CCCC3)nc(N)c2c(N)n1	11*	-7	4	i	12	3	38*	3
Oc1ccc(/C=N/Nc2cc(N3CCCC3)nc(N3CCCC3)n2)cc1	16*	-5	3	i	14	3	37*	14
CCCCNC(=O)C[C@@H]1C[C@@]2(C(=O)OC)CCCCC=C2N(Cc2ccc3c(c2)OCO3)C1=O	x	x	x	i	x	x	x	x
COc1ccc(C(=O)c2nccc3cc(OC)c(OC)cc23)cc1OC	13*	x	2	i	3	x	48*	7
NS(=O)(=O)c1ccc(NC2=CC(=O)C(=O)c3ccccc32)cc1	11*	1	1	i	7	17*	37*	7
O=C(O)c1ccccc1NC(=S)NC(=O)c1sc2ccccc2c1Cl	1	2	2	i	0	5	x	x
CCN(c1ccccc1)S(=O)(=O)c1ccc(C(=O)NCC(=O)Nc2ccc(F)c(F)c2F)cc1	x	x	x	i	-2	x	x	x
O=C(Nc1c(F)cc(F)cc1Br)c1cc(-c2ccccc2)on1	12*	0	-3	i	-4	-1	-3	-2
N=c1c(C(=O)NCc2ccco2)cc2c(=O)n3ccccc3nc2n1C1CCCC1	0	11	7	i	0	2	x	x
O=C(CN1CCN(C(=O)CNC(=O)c2ccc3c(c2)OCO3)CC1)Nc1ccc(F)cc1	4	x	-2	i	4	x	x	x
Cc1ccnc(NC(c2cccnc2)c2ccc3cccnc3c2O)c1 (stereo not given)	4	0	12	i	8	-1	x	x
O=C(COc1cccc2cccnc12)NCC(F)(F)F	1	13	1	i	4	-2	x	x
CNC(=O)c1ccc(NC(=O)C2CCN(c3ncnc4sc(C)c(C)c34)CC2)cc1	2	2	-2	i	8	2	x	x
O=C(Nc1ccc(Oc2cccc(C(F)(F)F)c2)nc1)c1ccco1	6	-7	3	i	-9	1	x	x
ONC(=Nc1ccccc1Cl)c1ccccc1Cl	13*	-1	2	i	4	2	-1	0
N=c1c2c(-c3ccccc3)c(-c3ccccc3)oc2ncn1CCN1CCOCC1	11*	3	7	i	-2	2	-1	0
CC(C)CCn1c(N)c(S(=O)(=O)c2cccs2)c2nc3ccccc3nc21	10*	10	3	i	14	8	7	4
CC(=O)Nc1ccc(S(=O)(=O)N2CCN(c3nc(NC4CCCC4)c4ccccc4n3)CC2)cc1	12*	-1	11	i	12	2	2	0
CCCS(=O)(=O)NC(=O)C1(C)CCCN(C(=O)c2oc3ccccc3c2C)C1 (stereo not given)	x	x	x	i	3	x	x	x
CCc1ccccc1NC(=O)C1C2C=CC(O2)C1C(=O)O (stereo not given)	21*	-2	7	i	-1	3	-2	4
COC(=O)CCC(=O)OC1(C)C(=O)C2=CN(CCN3CCOCC3)C(c3ccc(OC)cc3)=CC2=C(Br)C1=O (stereo not given)	11*	-3	2	x	x	10	37*	10
CCCCN(CC)c1nc(N)c2c(N)nc(OCC)cc2c1C#N	12*	-5	5	i	5	5	25*	2
CC(=O)NC12CC3CC(C1)CC(C(=O)N1CCN(S(=O)(=O)c4cccc(C(F)(F)F)c4)CC1)(C3)C2	2	-6	-2	i	4	10	x	x
COc1ccc(-c2ccc(CN3C(C(C)C)C(=O)N(Cc4cn(CC5CCCCC5)nn4)CCS3(=O)=O)cc2)cc1OC (stereo not given)	x	x	x	i	4	x	x	x
CCN(C(=O)COC(=O)c1ccc2c(c1)OCO2)c1c(N)n(Cc2ccccc2)c(=O)[nH]c1=O	x	x	x	i	4	x	x	x
